The record followed here is ChEMBL document CHEMBL1221219, “Selective blockade of 2-arachidonoylglycerol hydrolysis produces cannabinoid behavioral effects” (Nat Chem Biol, 2009).

Active and inactive are the calls of the source. The rule behind the calls is not given here.

The test system of assay [1] is Mus musculus. Nature of the assay: Inhibition of PAFAH-1Bb in C57B1/6J mouse brain membrane at 16 mg/kg, ip after 4 hrs by competitive activity-based protein profiling-MudPIT method. More on the design: dose 16 mg/kg. In kind it is functional, organism-based. Put shortly: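 After i.p. dosing in 4:1 PEG300:Tween80, male C57Bl/6J mice were killed at 4 h. Brain membrane proteomes from treated and vehicle mice were labelled with FP-biotin. Labelled proteins were enriched on avidin, digested on-bead with trypsin and analysed by multidimensional LC-MS. Proteins were identified by SEQUEST, and dosed samples were compared with vehicle.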

The target of assay [2] is T1, Diacylglycerol lipase-alpha (Homo sapiens) (UniProt Q9Y4D2).
T1 sequence (whole entry): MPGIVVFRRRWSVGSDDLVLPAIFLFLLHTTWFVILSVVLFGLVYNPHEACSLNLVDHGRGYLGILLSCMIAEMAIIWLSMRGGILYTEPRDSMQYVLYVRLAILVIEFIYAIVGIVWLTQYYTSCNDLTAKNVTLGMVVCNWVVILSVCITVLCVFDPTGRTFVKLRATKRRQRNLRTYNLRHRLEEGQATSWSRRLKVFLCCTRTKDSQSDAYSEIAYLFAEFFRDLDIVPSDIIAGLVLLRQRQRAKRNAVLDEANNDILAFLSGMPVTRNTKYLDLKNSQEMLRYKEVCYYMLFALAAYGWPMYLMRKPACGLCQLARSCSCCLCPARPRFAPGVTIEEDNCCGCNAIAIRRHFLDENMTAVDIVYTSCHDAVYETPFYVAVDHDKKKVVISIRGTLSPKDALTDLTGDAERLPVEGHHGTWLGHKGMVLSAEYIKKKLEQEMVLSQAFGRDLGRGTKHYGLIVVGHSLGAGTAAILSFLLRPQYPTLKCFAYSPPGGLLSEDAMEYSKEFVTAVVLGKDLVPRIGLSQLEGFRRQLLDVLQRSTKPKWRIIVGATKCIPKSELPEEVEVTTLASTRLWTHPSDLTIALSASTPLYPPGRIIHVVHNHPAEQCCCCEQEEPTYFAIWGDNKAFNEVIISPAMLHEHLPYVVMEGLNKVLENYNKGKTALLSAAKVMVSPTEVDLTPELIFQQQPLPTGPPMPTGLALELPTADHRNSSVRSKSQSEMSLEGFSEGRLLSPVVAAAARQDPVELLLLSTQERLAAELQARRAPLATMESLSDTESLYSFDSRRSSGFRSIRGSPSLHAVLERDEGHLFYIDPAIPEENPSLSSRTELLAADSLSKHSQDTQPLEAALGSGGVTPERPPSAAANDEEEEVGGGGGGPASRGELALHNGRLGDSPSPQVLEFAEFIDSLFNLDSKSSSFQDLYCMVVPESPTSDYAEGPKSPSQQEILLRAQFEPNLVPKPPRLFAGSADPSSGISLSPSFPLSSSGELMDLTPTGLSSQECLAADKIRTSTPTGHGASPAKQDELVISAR
Nature of the assay: Inhibition of recombinant DAGLalpha expressed in HEK293 cells assessed as hydrolysis of 1-stearoyl-2-arachidonoyl-glycerol to 2-AG at 25 uM after 30 mins by LC-MS method. The format is cell-based.

Assay [3] deals with Mus musculus. Nature of the assay: Inhibition of FAAH in intraperitoneally dosed C57B1/6J mouse brain membrane after 4 hrs by competitive activity-based protein profiling method. The format is functional, organism-based. Put shortly:
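Male C57Bl/6J mice (6-8 weeks, 20-26 g) given inhibitor i.p. in 4:1 v/v PEG300:Tween80 at 4 ul g^-1 (4-40 mg kg^-1); vehicle controls. Brain membrane proteomes (1 mg ml^-1 in PBS) labelled with FP-rhodamine (2 μM) for 30 min at room temperature. Readout by SDS-PAGE and in-gel fluorescence scanning, compared with vehicle.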

The test system of assay [4] is Mus musculus. Nature of the assay: Inhibition of FAAH in C57B1/6J mouse brain membrane at 10 mg/kg, ip by competitive activity-based protein profiling method. More on the design: dose 10 mg/kg. The format is functional, organism-based.
Assay [5] has as its target T2, Cytosolic phospholipase A2 (Homo sapiens) (UniProt P47712).
T2 sequence (whole entry): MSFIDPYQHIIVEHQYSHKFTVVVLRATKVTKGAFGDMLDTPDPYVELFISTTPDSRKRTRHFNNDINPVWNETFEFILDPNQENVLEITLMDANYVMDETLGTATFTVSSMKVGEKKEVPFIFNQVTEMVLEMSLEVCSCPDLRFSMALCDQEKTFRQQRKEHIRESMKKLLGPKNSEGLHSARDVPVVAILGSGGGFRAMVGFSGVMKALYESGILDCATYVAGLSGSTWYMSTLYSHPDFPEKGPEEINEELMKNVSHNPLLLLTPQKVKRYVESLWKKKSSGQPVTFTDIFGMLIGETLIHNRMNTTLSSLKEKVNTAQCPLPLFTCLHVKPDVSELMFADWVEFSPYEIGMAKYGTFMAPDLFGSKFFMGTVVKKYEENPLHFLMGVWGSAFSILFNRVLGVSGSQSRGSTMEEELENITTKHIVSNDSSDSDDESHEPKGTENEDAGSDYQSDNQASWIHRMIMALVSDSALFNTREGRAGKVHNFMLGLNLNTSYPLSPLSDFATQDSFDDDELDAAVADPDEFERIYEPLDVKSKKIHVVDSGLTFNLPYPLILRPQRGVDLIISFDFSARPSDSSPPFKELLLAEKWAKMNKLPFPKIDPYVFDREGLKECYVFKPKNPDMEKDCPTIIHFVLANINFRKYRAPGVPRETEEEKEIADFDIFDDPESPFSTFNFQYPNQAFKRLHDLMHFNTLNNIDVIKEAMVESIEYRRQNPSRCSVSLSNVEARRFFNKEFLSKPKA
Nature of the assay: Inhibition of recombinant cPLA2 4a expressed in HEK293 cells at 20 uM by radiolabeled TLC assay. The format is cell-based.

Assay [6] concerns Mus musculus. Nature of the assay: Visceral analgesic activity against C57B1/6J mouse assessed as inhibition of acetic acid-induced writhing response for 20 mins at 16 mg/kg, ip pretreated 2 hr before acetic acid challenge. In kind it is functional, organism-based. More on the design: dose 16 mg/kg. Put shortly:
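Male C57Bl/6J mice (6-8 weeks) dosed 16 mg kg^-1 i.p. in 4:1 v/v PEG300:Tween80, with vehicle controls. Assessed in the tetrad test for cannabinoid effects or in the acetic acid-induced abdominal stretching assay.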
Background: In writhing tests, fewer writhes than in controls are read as antinociception.

The subject of assay [7] is Mus musculus. Nature of the assay: Inhibition of DPP8 in C57B1/6J mouse brain membrane at 16 mg/kg, ip after 4 hrs by competitive activity-based protein profiling-MudPIT method. More on the design: dose 16 mg/kg. In kind it is functional, organism-based. The essentials:
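Mice were dosed 16 mg kg^-1 i.p. or vehicle and killed at 4 h. Brain membrane proteomes were labelled with FP-biotin, avidin-enriched, trypsin-digested on bead, analysed by multidimensional LC-MS and identified by SEQUEST.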

The test system of assay [8] is Mus musculus. Nature of the assay: Induction of hypomotility in CB1 receptor deficient C57B1/6J mouse at 16 mg/kg, ip. In kind it is functional, organism-based. More on the design: dose 16 mg/kg. Put shortly:
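Male C57Bl/6J mice, 6-8 weeks, 20-26 g, given 16 mg kg^-1 i.p. in 4:1 v/v PEG300:Tween80 at 4 μl g^-1; vehicle controls received PEG300:Tween80 alone. Cannabinoid effects were scored in the tetrad test.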

As to `O=C(Oc1ccc([N+](=O)[O-])cc1)N1CCC(C(O)(c2ccc3c(c2)OCO3)c2ccc3c(c2)OCO3)CC1`, the inhibition entry (in the assay on Mus musculus [1]; in assay [2]; in assay [5]; with Mus musculus [7]) was “inactive” each time. Besides, in the assay on Mus musculus [3], the inhibition entry was “Dose-dependent effect”. In addition, the inhibition result in the assay with Mus musculus [4] is “Active”. In addition, the outcome with Mus musculus [6] was Active. In the assay on Mus musculus [8], the outcome was inactive.
